The source made the active and inactive calls. No cut-off for these calls is given here.
Assays:
Cortical neurone [1] = assay: Toxicity in CD1 mouse primary cortical neurons assessed as effect on cell viability at 0.01 to 1 uM incubated for 24 hrs by CCK8 assay; format: cell-based
Summary of the method: (§1)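 Primary cortical neuron cultures were given compound alone across a concentration range, without Aβ. Cell viability was measured by CCK8 and expressed as percent reduction in viable cells. Data are mean ± SD of three independent experiments.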

Cortical neurone [2] = assay: Neuroprotective activity against amyloid beta (1 to 42) peptide-induced cytotoxicty in CD1 mouse primary cortical neurons assessed as increase in cell viability at 1 to 10 nM pre-incubated for 1 hr before amyloid beta (1 to 42) addition and measured after 24 hrs by CCK8 assay; format: functional, cell-based
[3] = Toxicity in African green monkey CV1 cells assessed as effect on cell viability incubated for 24 hrs by CCK8 assay
[4] = Toxicity in CD1 mouse primary cortical neurons assessed as effect on cell viability at 100 nM incubated for 24 hrs by CCK8 assay; format: cell-based, Cortical neurone; conditions: read-out: Activity
Summary of the method: (§2)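 Primary cortical neuron cultures were exposed to compound alone at the stated concentration. Viability was measured by CCK8 and expressed as the percentage reduction in viable cells.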

BV-2 (Mus musculus) [5] = assay: Antiinflammatory activity in mouse BV-2 cells assessed as inhibition of LPS-induced TNF-alpha production at 10 nM pre-incubated for 1 hr before LPS stimulation for 23 hrs by ELISA method
Cortical neurone [6] = assay: Toxicity in CD1 mouse primary cortical neurons assessed as effect on cell viability at =< 10 nM incubated for 24 hrs by CCK8 assay; format: cell-based; summary of the method: as §1
Cortical neurone [7] = assay: Neuroprotective activity against amyloid beta (1 to 42) peptide-induced cytotoxicty in CD1 mouse primary cortical neurons assessed as increase in cell viability at 0.01 nM pre-incubated for 1 hr before amyloid beta (1 to 42) addition and measured after 24 hrs by CCK8 assay; format: functional
[8] = Stability in neurobasal cell culture medium supplemented with B-27 and N2 assessed as compound hydrolysis by LC-HR MS method; format: physicochemical; conditions: read-out: Drug degradation
Summary of the method: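 Compound was incubated in neurobasal culture medium containing B-27 and N2 at 37 °C for 24 h, with no enzyme present. The remaining compound concentration was then quantified by LC-HRMS.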

[9] = Toxicity in CD1 mouse primary cortical neurons assessed as effect on cell viability at 25 nM incubated for 24 hrs by CCK8 assay; format: cell-based, Cortical neurone; conditions: read-out: Activity; summary of the method: as §2
[10] = Toxicity in CD1 mouse primary cortical neurons assessed as effect on cell viability at 50 nM incubated for 24 hrs by CCK8 assay; format: cell-based, Cortical neurone; conditions: read-out: Activity; summary of the method: as §2
Cortical neurone [11] = assay: Neuroprotective activity against amyloid beta (1 to 42) peptide-induced cytotoxicty in CD1 mouse primary cortical neurons assessed as increase in cell viability at 0.01 to 1 nM pre-incubated for 1 hr before amyloid beta (1 to 42) addition and measured after 24 hrs by CCK8 assay; format: functional
BV-2 (Mus musculus) [12] = assay: Antiinflammatory activity in mouse BV-2 cells assessed as inhibition of LPS-induced TNF-alpha production pre-incubated for 1 hr before LPS stimulation for 23 hrs by ELISA method
Cortical neurone [13] = assay: Neuroprotective activity against amyloid beta (1 to 42) peptide-induced cytotoxicty in CD1 mouse primary cortical neurons assessed as increase in cell viability at 0.1 to 10 uM pre-incubated for 1 hr before amyloid beta (1 to 42) addition and measured after 24 hrs by CCK8 assay; format: functional, cell-based
BV-2 (Mus musculus) [14] = assay: Antiinflammatory activity in mouse BV-2 cells assessed as inhibition of LPS-induced TNF-alpha production at 20 nM pre-incubated for 1 hr before LPS stimulation for 23 hrs by ELISA method
Cortical neurone [15] = assay: Toxicity in CD1 mouse primary cortical neurons assessed as effect on cell viability at 1000 nM incubated for 24 hrs by CCK8 assay; format: cell-based; conditions: 1 µM; summary of the method: as §1
Cortical neurone [16] = assay: Neuroprotective activity against amyloid beta (1 to 42) peptide-induced cytotoxicty in CD1 mouse primary cortical neurons assessed as increase in cell viability at 100 to 1000 nM pre-incubated for 1 hr before amyloid beta (1 to 42) addition and measured after 24 hrs by CCK8 assay; format: functional, cell-based
BV-2 (Mus musculus) [17] = assay: Antiinflammatory activity in mouse BV-2 cells assessed as inhibition of LPS-induced TNF-alpha production at 10 to 1000 nM pre-incubated for 1 hr before LPS stimulation for 23 hrs by ELISA method

Which Activity (Cortical neurone [1]) does the source give for `CC(C)[C@]12O[C@H]1[C@@H]1O[C@@]13[C@@]1(C)CCC4=C(COC4=O)[C@@H]1CC[C@@]3(O)[C@@H]2O` here?
The Activity was “Non-Toxic”.

And the Activity (Cortical neurone [2])?
Its Activity is “Active”.

What about the Activity [3] of the same molecule?
The Activity was “Non-Toxic”.

With `CC(C)[C@]12O[C@H]1[C@@H]1O[C@]13[C@]1(O[C@H]1C[C@H]1C4=C(CC[C@@]13C)C(=O)OC4)[C@@H]2OC(=O)NC12CC3CC(C)(CC(C)(C3)C1)C2` as the molecule, how does the viability at 24 h, 0.1 µM [4] read?
Its viability at 24 h, 0.1 µM is 73.5%.

What about the inhibition at 0.01 µM (BV-2 (Mus musculus) [5]) of the same molecule?
Its inhibition at 0.01 µM is 100%.

And the Activity (Cortical neurone [6])?
The Activity was “Non-Toxic”.

And the Activity (Cortical neurone [7])?
The Activity was 100%.

What about the degraded [8] of the same molecule?
The degraded was 13%.

What about the viability at 24 h, 0.025 µM [9] of the same molecule?
The viability at 24 h, 0.025 µM was 7.7%.

What about the Activity [3] of the same molecule?
Its Activity is “Non-Toxic”.

And the viability at 24 h, 0.05 µM [10]?
Its viability at 24 h, 0.05 µM is 32.8%.

What about the Activity (Cortical neurone [11]) of the same molecule?
The Activity was “Dose-dependent effect”.

What about the Activity (BV-2 (Mus musculus) [12]) of the same molecule?
Its Activity is “Dose-dependent effect”.

With `CC(C)[C@]1(O)[C@H](O)[C@@H]2O[C@]23[C@]2(O[C@H]2C[C@H]2C4=C(CC[C@@]23C)C(=O)OC4)[C@@H]1O` as the molecule, how does the Activity (Cortical neurone [13]) read?
The Activity was “Active”.

And the Activity (Cortical neurone [1])?
The Activity was “Non-Toxic”.

For `CC(C)[C@]12O[C@H]1[C@@H]1O[C@@]13[C@@]1(C)CCC4=C(COC4=O)[C@@H]1C[C@@H]1O[C@@]13C2=O` [TRIPTONIDE], which Activity (Cortical neurone [13]) is on record?
The Activity was “inactive”.

What about the inhibition at 0.02 µM (BV-2 (Mus musculus) [14]) of the same molecule?
Its inhibition at 0.02 µM is 100%.

And the Activity [3]?
The Activity was “Non-Toxic”.

What does the source list for `CC(C)[C@]12O[C@H]1[C@@H]1O[C@]13[C@]1(O[C@H]1C[C@H]1C4=C(CC[C@@]13C)C(=O)OC4)[C@H]2F`?
inhibition at 0.02 µM (BV-2 (Mus musculus) [14]): 100%; Activity [3]: Non-Toxic; Activity (Cortical neurone [11]): inactive; Activity (BV-2 (Mus musculus) [12]): Dose-dependent effect

For `CC(C)[C@]12O[C@H]1[C@@H]1O[C@]13[C@]1(O[C@H]1C[C@H]1C4=C(CC[C@@]13C)C(=O)OC4)[C@@H]2OC(=O)NC(C)(C)C`, which Activity (Cortical neurone [15]) is on record?
Its Activity is “Toxic”.

And the Activity (Cortical neurone [16])?
Its Activity is “inactive”.

For `CC(C)[C@]12O[C@H]1[C@@H]1O[C@]13[C@]1(O[C@H]1C[C@H]1C4=C(CC[C@@]13C)C(=O)OC4)[C@@H]2O` [TRIPTOLIDE], which viability at 24 h, 0.1 µM [4] is on record?
The viability at 24 h, 0.1 µM was 76.5%.

And the Activity (Cortical neurone [7])?
The Activity was 100%.

And the degraded [8]?
The degraded was 13%.

What about the viability at 24 h, 0.025 µM [9] of the same molecule?
The viability at 24 h, 0.025 µM was 27.2%.

And the viability at 24 h, 0.05 µM [10]?
Its viability at 24 h, 0.05 µM is 62.8%.

And the Activity (Cortical neurone [11])?
Its Activity is 100%.

And the Activity (BV-2 (Mus musculus) [12])?
Its Activity is “Dose-dependent effect”.

With `CC(C)[C@]1(O)[C@H](F)[C@@H]2O[C@]23[C@]2(O[C@H]2C[C@H]2C4=C(CC[C@@]23C)C(=O)OC4)[C@@H]1O` as the molecule, how does the Activity (Cortical neurone [13]) read?
Its Activity is “Active”.

And the Activity (Cortical neurone [1])?
Its Activity is “Non-Toxic”.

For `CC(C)C1=C[C@@H]2O[C@@]23[C@@]2(C)CCC4=C(COC4=O)[C@@H]2C[C@@H]2O[C@@]23C1=O`, which Activity (BV-2 (Mus musculus) [17]) is on record?
The Activity was “inactive”.

And the Activity (Cortical neurone [1])?
The Activity was “Non-Toxic”.

What about the Activity (Cortical neurone [2]) of the same molecule?
The Activity was “Active”.

And the Activity [3]?
Its Activity is “Non-Toxic”.

And the Activity (BV-2 (Mus musculus) [12])?
Its Activity is “Dose-dependent effect”.

From ChEMBL document CHEMBL4184223 (Bioorg Med Chem Lett, 2018)
